In ChEMBL document CHEMBL1145185, “Novel inhibitors of human histone deacetylases: design, synthesis, enzyme inhibition, and cancer cell growth inhibition of SAHA-based non-hydroxamates” (J Med Chem, 2005):
pEC50, pIC50: −log10 of the molar value.

Target: Histone deacetylase
Assay: Inhibitory concentration against human histone deacetylase
Type: protein assay
Settings: not given

Row | SMILES | IC50
1 | O=C(CCCCCCS)Nc1nc2ccccc2s1 | 340 nM
2 | CSCCCCCCC(=O)Nc1ccccc1 | > 100000 nM
3 | NCC(=O)NCCCCCC(=O)Nc1ccccc1 | > 100000 nM
4 | O=CN(O)CCCCCCCC(=O)Nc1ccccc1 | 2800 nM
5 | C#CCN(CC#C)CCCCCC(=O)Nc1ccccc1 | > 100000 nM
6 | CNC(=O)C(=O)CCCCCCC(=O)Nc1ccccc1 | 340 nM
7 | O=C(CO)NCCCCCC(=O)Nc1ccccc1 | > 100000 nM
8 | C#CCNCCCCCC(=O)Nc1ccccc1 | > 100000 nM
9 | O=C(CCCCCCS(=O)(=O)NO)Nc1ccccc1 | > 100000 nM

Same assay, conditions: read-out: IC50

Row | SMILES | pIC50
10 | O=C(CCCCCCS)Nc1cccc(-c2ccccc2)c1 | 7.12
11 | O=C(NCCCCCCS)c1cc2ccccc2[nH]1 | 7.00
12 | O=C(CCCCCCS)Nc1cccnc1 | 6.96
13 | CN(C)c1ccc(NC(=O)CCCCCCS)cc1 | 5.92
14 | O=C(CCCCCCS)Nc1nc(-c2ccccc2)cs1 | 6.77
15 | O=C(NCCCCCCS)c1ccc2ccccc2c1 | 7.07
16 | SCCCCCCOc1ccccc1 | 4.96
17 | O=C(CCCCCCS)Nc1ccc(Oc2ccccc2)cc1 | 6.21
18 | O=C(NCCCCCCS)c1ccccc1 | 6.44
19 | O=C(CCCCCCS)Nc1cccc(Oc2ccccc2)c1 | 6.68
20 | O=C(CCCCCCS)Nc1ccc(-c2ccccc2)cc1 | 5.96
21 | CN(C)c1ccc(C(=O)NCCCCCCS)cc1 | 6.21

Target: Histone deacetylase (Homo sapiens) (UniProt Q13547+O15379+Q9UBN7+Q92769+Q9UQL6+Q8WUI4+Q9BY41+Q96DB2+P56524+Q9UKV0+Q969S8)
Settings: at 100 µM

Row | SMILES | inhibition
22 | CSCCCCCCC(=O)Nc1ccccc1 | 11%
23 | C#CCN(CC#C)CCCCCC(=O)Nc1ccccc1 | 0%
24 | CC(=O)SCCCCCCC(=O)Nc1ccccc1 | 85%
25 | C#CCNCCCCCC(=O)Nc1ccccc1 | 14%
26 | O=C(CCCCCCS(=O)(=O)NO)Nc1ccccc1 | 14%

System: NCI-H460
Assay: Inhibition of human lung cancer NCI-H460 cell growth
Type: functional, cell-based
Settings: not given
Procedure, shortened: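 Cells seeded at 1500/well, 37 °C; after 24 h exposed to compounds at various concentrations in 10% FBS RPMI-1640, 37 °C, 5% CO₂, 48 h. Stained with 0.5 mg/mL methylene blue, room temperature, 30 min; dye dissolved in 3% aqueous HCl, absorbance at 660 nm. EC₅₀ reported as mean of at least two experiments.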

Row | SMILES | pEC50
27 | CC(C)(C)C(=O)SCCCCCCC(=O)Nc1ccccc1 | < 4.30
28 | O=C(CCCCCCSC(=O)c1ccc([N+](=O)[O-])cc1)Nc1ccccc1 | 4.62
29 | CCCC(=O)SCCCCCCC(=O)Nc1ccccc1 | 4.66
30 | CC(C)(C)C(=O)OCSCCCCCCC(=O)Nc1ccccc1 | 4.60
31 | CC(C)C(=O)SCCCCCCNC(=O)c1cc2ccccc2o1 | 5.39
32 | CC(C)C(=O)SCCCCCCC(=O)Nc1cccnc1 | 5.54
33 | CC(C)C(=O)SCCCCCCNC(=O)c1cc2ccccc2[nH]1 | 4.92
34 | CC(C)C(=O)SCCCCCCC(=O)Nc1cnc2ccccc2c1 | 5.10
35 | O=C(CCCCCCSC(=O)C1CC1)Nc1ccccc1 | 4.57
36 | CC(C)C(=O)SCCCCCCC(=O)Nc1nc2ccccc2s1 | 5.02
37 | CC(C)C(=O)SCCCCCCC(=O)Nc1cccc(Oc2ccccc2)c1 | 4.60
38 | CC(C)C(=O)SCCCCCCNC(=O)c1ccc2ccccc2c1 | 4.92
39 | O=C(CCCCCCSSCCCCCCC(=O)Nc1ccccc1)Nc1ccccc1 | < 4.30
40 | CCC(=O)SCCCCCCC(=O)Nc1ccccc1 | 4.55
41 | CC(=O)SCCCCCCC(=O)Nc1ccccc1 | 4.44
42 | O=C(CCCCCCSC(=O)C1CCCC1)Nc1ccccc1 | 4.68
43 | CC(C)C(=O)SCCCCCCC(=O)Nc1cccc(-c2ccccc2)c1 | 5.55

System: not listed separately
Assay: Effective Concentration of compound to inhibit the growth of human RXF-631L cells
Type: functional, cell-based
Settings: not given

Row | SMILES | pEC50
44 | CC(C)C(=O)SCCCCCCC(=O)Nc1nc(-c2ccccc2)cs1 | 5.62
